{
  "source": "paper PMC6263940",
  "about": "(Nature chemical biology, 2018)",
  "key": {"ABHD12 [1]": {"target": "T1, ABHD12 (Mus musculus, UniProt Q99LR1)", "T1 sequence (Q99LR1 1-398)": "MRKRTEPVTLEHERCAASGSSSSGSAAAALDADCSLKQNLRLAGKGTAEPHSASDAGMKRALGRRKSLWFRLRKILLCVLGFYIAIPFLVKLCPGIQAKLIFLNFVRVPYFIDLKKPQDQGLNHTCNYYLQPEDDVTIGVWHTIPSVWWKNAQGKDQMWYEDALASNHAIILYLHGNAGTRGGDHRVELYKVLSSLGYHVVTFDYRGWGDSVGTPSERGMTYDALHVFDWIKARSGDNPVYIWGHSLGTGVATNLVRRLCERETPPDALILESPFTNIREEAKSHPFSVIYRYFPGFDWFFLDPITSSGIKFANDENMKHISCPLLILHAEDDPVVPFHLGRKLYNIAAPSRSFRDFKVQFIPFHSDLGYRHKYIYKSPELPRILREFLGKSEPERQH", "test": "Lyso-PS hydrolysis assay with membrane lysates of ABHD12-transfected cells", "assay_type": "biochemical", "method_in_brief": "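Membrane lysate of ABHD12-transfected cells in DPBS incubated with 17:1 lyso-PS (100 μM final) for 20 min at 37 °C. Quenched in 2:1 CHCl₃/MeOH with 15:0 FFA internal standard. Activity is the LC-MS 17:1 FFA/15:0 FFA peak-area ratio minus mock-transfected membrane activity. IC50 fitted as log(inhibitor) vs normalized response.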"}, "ABHD12 [2]": {"target": "T1, ABHD12", "test": "ABHD12-dependent lyso-PS lipase activity of mouse brain membrane proteome", "assay_type": "biochemical"}, "[3]": {"target": "T2, mouse brain serine hydrolases (Mus musculus, UniProt Q9QXM0)", "T2 sequence (Q9QXM0 1-425)": "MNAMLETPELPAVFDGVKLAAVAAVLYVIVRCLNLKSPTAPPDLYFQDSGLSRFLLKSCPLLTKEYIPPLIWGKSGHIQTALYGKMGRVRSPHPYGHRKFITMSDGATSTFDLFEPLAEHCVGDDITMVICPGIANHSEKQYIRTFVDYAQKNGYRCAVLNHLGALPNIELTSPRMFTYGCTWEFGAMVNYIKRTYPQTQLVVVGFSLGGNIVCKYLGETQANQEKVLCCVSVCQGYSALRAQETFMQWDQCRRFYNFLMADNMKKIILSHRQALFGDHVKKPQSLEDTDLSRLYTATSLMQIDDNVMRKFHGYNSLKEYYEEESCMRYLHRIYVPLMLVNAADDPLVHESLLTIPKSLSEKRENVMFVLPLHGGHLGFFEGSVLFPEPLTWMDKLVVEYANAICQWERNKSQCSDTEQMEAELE", "assay_type": "biochemical", "conditions": "MS-ABPP, mouse brain membrane proteome, 1 μM"}, "[4]": {"system": "mouse brain serine hydrolases", "assay_type": "biochemical", "conditions": "gel-based ABPP 0.1 or 2 μM; MS-based ABPP 1 μM"}, "ABHD2": {"target": "T3, ABHD2 (Mus musculus, UniProt Q9QXM0)", "T3 sequence (Q9QXM0 1-425)": "T2 sequence (Q9QXM0 1-425)", "test": "Quantitative MS-ABPP of brain membrane proteome from treated mice: ABHD2", "assay_type": "in vivo", "conditions": "30 mg/kg, i.p., 4 h", "method_in_brief": "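Mice dosed i.p. with test compound (30 mg/kg) or vehicle and killed after 4 h (isoflurane, then cervical dislocation). Brain membrane serine hydrolase activities quantified by MS-based ABPP. Each protein's value is the mean of median peptide ratios (treated vs vehicle) ± SEM, from n = 4 or 3 independent samples per compound.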"}, "mouse PLA2G6": {"target": "T4, mouse PLA2G6 (Mus musculus, UniProt P97819)", "T4 sequence (P97819 1-807)": "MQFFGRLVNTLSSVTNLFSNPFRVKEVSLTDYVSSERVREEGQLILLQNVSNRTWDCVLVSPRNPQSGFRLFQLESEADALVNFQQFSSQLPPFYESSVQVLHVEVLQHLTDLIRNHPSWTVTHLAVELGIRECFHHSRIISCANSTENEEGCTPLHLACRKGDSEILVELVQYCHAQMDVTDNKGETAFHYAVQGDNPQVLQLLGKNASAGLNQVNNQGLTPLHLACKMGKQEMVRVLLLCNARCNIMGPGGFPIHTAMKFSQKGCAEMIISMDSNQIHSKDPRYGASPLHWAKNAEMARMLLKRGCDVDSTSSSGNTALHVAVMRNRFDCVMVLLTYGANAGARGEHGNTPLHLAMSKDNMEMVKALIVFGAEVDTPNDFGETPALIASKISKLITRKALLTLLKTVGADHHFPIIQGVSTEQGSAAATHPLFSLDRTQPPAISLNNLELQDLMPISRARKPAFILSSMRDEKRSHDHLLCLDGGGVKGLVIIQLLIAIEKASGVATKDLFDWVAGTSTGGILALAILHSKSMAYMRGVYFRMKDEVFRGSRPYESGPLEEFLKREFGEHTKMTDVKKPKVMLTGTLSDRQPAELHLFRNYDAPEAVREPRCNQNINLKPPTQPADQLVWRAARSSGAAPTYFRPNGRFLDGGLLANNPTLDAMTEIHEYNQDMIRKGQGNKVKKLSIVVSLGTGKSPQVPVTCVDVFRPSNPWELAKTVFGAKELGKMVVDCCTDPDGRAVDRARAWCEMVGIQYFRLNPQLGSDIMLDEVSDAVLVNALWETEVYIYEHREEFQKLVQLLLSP", "test": "Competitive gel ABPP", "assay_type": "biochemical", "conditions": "membrane lysate 1 mg/mL of transfected HEK293T cells, FP-Rh", "method_in_brief": "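HEK293T cells transiently transfected with mouse PLA2G6 cDNA (pCMV-SPORT6); membrane lysate (1 mg/mL) prepared. Lysate pre-exposed to test compound, then labelled with FP-Rh (1 μM final, 45 min, 37 °C). Gel band intensity compared with a control-treated sample.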"}, "C57BL/6 mice": {"system": "C57BL/6 mice", "test": "Targeted LC-MS of brain lipid content of treated mice", "assay_type": "in vivo, mouse", "method_in_brief": "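Mice received test compound or vehicle i.p. (single doses, 24 h; or 30 mg/kg time course), orally (24 h), or 30 mg/kg daily p.o. for four weeks (8-month-old mice). Brains harvested after isoflurane and cervical dislocation; lipids measured by targeted LC-MS. ABHD12(+/+) and (−/−) brains serve as reference; chronic data given as mean ± SEM.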"}},
  "data": [
    {"compound": "FC(F)(F)Oc1ccc(Oc2ccnc(N3CCC(NC(=S)Nc4cccnc4)CC3)c2Cl)c(Cl)c1", "note": "[DO264, N-3-pyridyl-N’-(1-[3-chloro-4-{2-chloro-4-(trifluoromethoxy)phenoxy}pyridine-2-yl]piperidin-4-yl)thiourea]", "values": [
      {"measurement": "time dependence of ABHD12 inhibition", "setting": "ABHD12 [1]; 30-45 min or no preincubation, ABHD12-transfected HEK293T lysate 0.2 mg/mL", "result": "did not show time-dependent inhibition"},
      {"measurement": "ABHD12 activity after dilution of inhibitor-treated lysates", "setting": "ABHD12 [1]; ABHD12-transfected HEK293T lysates, preincubated 20 min, diluted five-fold", "result": "recovery of ABHD12 activity"},
      {"measurement": "IC50", "setting": "ABHD12 [2]", "result": 2.8, "unit": "nM"},
      {"measurement": "inhibition of mouse ABHD2 in vitro", "setting": "[3]", "result": "did not inhibit"},
      {"measurement": "selectivity for ABHD12 over other mouse brain serine hydrolases", "setting": "[4]", "result": "excellent selectivity"},
      {"measurement": "reduction in ABHD2 activity in treated mice", "setting": "ABHD2", "result": "40-50%"},
      {"measurement": "inhibition of recombinantly expressed PLA2G6", "setting": "mouse PLA2G6", "result": "nor did the compound inhibit"},
      {"measurement": "time post-dosing at which brain lyso-PS changes were maximal", "setting": "C57BL/6 mice; 30 mg/kg, i.p., detectable by 4 h", "result": 24, "unit": "h"},
      {"measurement": "brain 20:4 lyso-PI", "setting": "C57BL/6 mice; 30 mg/kg, p.o., 24 h", "result": "increase"},
      {"measurement": "brain lyso-PS and 20:4 PS after chronic treatment", "setting": "C57BL/6 mice; 8-month-old mice, 30 mg/kg daily, p.o., four weeks", "result": "Substantial elevations"},
      {"measurement": "brain lyso-PS species and select 20:4 PS species", "setting": "C57BL/6 mice; DO264 1-60 mg/kg, (S)-DO271 60 mg/kg, i.p., 24 h", "result": "dose-dependently increased"},
      {"measurement": "brain 2-AG", "setting": "C57BL/6 mice; brain tissue of treated mice", "result": "did not show changes"},
      {"measurement": "dose at which maximal lyso-PS and 20:4 PS elevations were observed", "setting": "C57BL/6 mice; i.p., 24 h", "result": 30, "unit": "mg/kg"}
    ]}
  ]
}
